Measurements as given in ChEMBL document CHEMBL1130008, “Structure-based design of a potent, selective, and irreversible inhibitor of the catalytic domain of the erbB receptor subfamily of protein tyrosine kinases” (J Med Chem, 1997).

Tests used:
[1] = Affinity for mouse cyclic-AMP dependent Ser/Thr Kinase
[2] = molecular target: Fibroblast growth factor receptor (Homo sapiens) (UniProt P22607+P11362+P22455+P21802); assay: Inhibition of human fibroblast growth factor receptor (FGF) at 50 uM (no effect); format: protein assay
[3] = molecular target: Platelet-derived growth factor receptor beta (Homo sapiens) (UniProt P09619); assay: Inhibition of human Platelet-derived growth factor receptor at 50 uM (no effect)
[4] = molecular target: T1, Epidermal growth factor receptor (Homo sapiens, UniProt P00533); assay: Inhibition of erbB-1 receptor tyrosine kinase from A431 human epidermoid carcinoma cells; format: cell-based, A-431
Method in brief: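 Full-length erbB-1 purified from A431 cell lysate by anti-EGF-receptor antibody affinity resin and eluted with EGF. Run at 25 °C for 10 min, stopped with TCA, precipitate counted by scintillation.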

[5] = molecular target: Insulin receptor (Homo sapiens) (UniProt P06213); assay: Inhibition of human insulin receptor tyrosine kinase at 50 uM (no effect)
[6] = molecular target: Receptor tyrosine-protein kinase erbB-2 (Homo sapiens, UniProt P04626); assay: Inhibition of human erbB-2 receptor tyrosine kinase
[7] = molecular target: T1, Epidermal growth factor receptor; assay: Second order rate constant for inactivation of erbB-1 receptor of A431 human epidermoid carcinoma cells; format: cell-based; conditions: A-431
Method in brief: (§1)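 A431 full-length erbB-1 preincubated with 0.1–25 µM nucleoside in kinase buffer lacking ATP for 1, 5, 15 or 30 min. 10 µM [32P]ATP then started a 10 min, 25 °C poly(Glu,Tyr) phosphorylation. Activity as % of control on semilog plots gave pseudo-first-order constants, fitted hyperbolically against concentration. Run in duplicate.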

[8] = molecular target: T1, Epidermal growth factor receptor; assay: Half life for inactivation of erbB-1 receptor; method in brief: as §1
[9] = molecular target: T1, Epidermal growth factor receptor; assay: (§2) Rate constant for inactivation of erbB-1 receptor of A431 human epidermoid carcinoma cells; format: cell-based, A-431; method in brief: as §1
[10] = molecular target: T1, Epidermal growth factor receptor; assay: Saturation rate constant for complex formation with human erbB-1 receptor; method in brief: as §1
[11] = molecular target: T1, Epidermal growth factor receptor; assay: Inhibition of human erbB-1 receptor tyrosine kinase activity at 5 uM
Method in brief: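 A431-derived full-length erbB-1 was preincubated with 5 µM nucleoside without ATP, then assayed with 10 µM [32P]ATP and poly(Glu,Tyr) at 25 °C for 10 min; a TCA-precipitate count gave the read-out. Reversibility was tested by treating with 1 mM dithiothreitol.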

[12] = molecular target: T1, Epidermal growth factor receptor; assay: as §2; format: cell-based; conditions: A-431; method in brief: as §1

Insulin receptor (Homo sapiens), sequence (P06213 28-758 limits assumed): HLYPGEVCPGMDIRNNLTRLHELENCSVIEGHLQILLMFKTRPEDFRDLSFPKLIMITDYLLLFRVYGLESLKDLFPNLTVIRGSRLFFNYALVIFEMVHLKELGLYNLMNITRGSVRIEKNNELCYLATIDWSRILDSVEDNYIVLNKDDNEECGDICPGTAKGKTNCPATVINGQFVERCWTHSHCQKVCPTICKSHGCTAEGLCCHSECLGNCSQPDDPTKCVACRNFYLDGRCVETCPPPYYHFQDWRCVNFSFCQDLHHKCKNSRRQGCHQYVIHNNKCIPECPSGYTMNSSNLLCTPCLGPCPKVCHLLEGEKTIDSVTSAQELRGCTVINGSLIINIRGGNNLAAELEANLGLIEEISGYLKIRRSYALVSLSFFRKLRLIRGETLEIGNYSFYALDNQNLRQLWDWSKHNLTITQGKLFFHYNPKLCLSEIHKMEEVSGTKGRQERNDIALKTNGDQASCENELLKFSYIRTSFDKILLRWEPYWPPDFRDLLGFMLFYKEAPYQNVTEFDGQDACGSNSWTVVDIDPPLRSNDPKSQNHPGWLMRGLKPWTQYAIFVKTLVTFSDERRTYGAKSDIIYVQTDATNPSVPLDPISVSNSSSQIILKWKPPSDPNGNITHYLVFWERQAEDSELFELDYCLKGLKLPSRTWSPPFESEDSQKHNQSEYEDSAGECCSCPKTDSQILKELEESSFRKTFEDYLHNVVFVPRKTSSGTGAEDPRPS
Insulin receptor (Homo sapiens), sequence (P06213 763-1382 limits assumed): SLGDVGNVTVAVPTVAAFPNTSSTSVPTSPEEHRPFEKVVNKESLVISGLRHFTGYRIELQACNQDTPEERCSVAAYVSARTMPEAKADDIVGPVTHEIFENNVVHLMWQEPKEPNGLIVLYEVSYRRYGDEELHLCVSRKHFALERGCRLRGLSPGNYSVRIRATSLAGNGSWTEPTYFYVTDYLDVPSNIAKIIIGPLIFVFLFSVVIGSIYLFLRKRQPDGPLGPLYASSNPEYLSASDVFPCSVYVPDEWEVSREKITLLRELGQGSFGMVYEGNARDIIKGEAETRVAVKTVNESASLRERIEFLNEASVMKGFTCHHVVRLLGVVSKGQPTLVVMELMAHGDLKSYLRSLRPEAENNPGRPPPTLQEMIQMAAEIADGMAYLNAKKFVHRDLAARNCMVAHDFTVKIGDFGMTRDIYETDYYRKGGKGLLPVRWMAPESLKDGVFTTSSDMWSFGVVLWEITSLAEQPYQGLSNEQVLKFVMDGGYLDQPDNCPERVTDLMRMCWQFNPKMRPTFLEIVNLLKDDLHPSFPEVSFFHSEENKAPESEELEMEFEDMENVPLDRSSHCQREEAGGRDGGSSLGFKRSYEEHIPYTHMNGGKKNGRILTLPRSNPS
Fibroblast growth factor receptor (Homo sapiens), sequence (P11362 whole entry, looked up): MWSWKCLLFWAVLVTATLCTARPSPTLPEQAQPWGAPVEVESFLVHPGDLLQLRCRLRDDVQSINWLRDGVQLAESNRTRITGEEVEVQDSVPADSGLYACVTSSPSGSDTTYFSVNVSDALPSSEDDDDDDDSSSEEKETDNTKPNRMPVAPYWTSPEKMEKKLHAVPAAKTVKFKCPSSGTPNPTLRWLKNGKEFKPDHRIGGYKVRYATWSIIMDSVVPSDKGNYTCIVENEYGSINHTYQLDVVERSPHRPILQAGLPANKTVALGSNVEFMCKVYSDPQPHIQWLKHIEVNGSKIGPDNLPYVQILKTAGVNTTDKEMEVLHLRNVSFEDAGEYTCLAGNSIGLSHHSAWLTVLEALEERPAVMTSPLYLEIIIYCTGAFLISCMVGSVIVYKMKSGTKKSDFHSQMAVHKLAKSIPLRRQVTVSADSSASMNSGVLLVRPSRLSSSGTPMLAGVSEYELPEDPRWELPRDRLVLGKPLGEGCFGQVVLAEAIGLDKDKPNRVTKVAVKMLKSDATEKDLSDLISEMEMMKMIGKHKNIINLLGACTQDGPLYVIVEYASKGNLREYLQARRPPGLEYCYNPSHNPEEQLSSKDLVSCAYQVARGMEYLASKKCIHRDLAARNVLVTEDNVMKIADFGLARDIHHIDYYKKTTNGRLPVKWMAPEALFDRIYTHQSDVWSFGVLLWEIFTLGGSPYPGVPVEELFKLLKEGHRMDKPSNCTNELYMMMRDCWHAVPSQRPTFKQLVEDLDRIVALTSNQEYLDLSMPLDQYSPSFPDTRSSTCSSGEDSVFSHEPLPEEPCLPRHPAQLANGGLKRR
Fibroblast growth factor receptor (Homo sapiens), sequence (P21802 whole entry, looked up): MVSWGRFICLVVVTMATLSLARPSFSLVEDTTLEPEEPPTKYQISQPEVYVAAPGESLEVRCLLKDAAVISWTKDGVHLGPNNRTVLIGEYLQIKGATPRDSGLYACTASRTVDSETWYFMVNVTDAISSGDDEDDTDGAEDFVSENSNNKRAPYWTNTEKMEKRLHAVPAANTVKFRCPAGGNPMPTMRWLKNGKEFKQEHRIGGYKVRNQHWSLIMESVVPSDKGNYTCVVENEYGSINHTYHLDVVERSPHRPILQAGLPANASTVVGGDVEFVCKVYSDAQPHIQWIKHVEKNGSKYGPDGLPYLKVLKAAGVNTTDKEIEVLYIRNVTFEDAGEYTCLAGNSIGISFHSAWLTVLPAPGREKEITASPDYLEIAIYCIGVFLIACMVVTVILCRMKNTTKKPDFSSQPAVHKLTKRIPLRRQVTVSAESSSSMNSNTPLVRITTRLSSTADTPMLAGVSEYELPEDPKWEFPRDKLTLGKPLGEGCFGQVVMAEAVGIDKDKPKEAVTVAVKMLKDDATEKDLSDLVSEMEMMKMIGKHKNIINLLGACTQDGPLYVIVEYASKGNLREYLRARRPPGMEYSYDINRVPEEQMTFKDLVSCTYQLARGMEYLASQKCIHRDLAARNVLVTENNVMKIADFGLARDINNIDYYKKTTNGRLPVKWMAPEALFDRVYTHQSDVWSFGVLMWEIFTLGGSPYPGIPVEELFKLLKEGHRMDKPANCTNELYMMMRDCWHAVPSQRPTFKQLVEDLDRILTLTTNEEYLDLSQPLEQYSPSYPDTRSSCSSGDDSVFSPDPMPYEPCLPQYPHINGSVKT
Fibroblast growth factor receptor (Homo sapiens), sequence (P22455 whole entry, looked up): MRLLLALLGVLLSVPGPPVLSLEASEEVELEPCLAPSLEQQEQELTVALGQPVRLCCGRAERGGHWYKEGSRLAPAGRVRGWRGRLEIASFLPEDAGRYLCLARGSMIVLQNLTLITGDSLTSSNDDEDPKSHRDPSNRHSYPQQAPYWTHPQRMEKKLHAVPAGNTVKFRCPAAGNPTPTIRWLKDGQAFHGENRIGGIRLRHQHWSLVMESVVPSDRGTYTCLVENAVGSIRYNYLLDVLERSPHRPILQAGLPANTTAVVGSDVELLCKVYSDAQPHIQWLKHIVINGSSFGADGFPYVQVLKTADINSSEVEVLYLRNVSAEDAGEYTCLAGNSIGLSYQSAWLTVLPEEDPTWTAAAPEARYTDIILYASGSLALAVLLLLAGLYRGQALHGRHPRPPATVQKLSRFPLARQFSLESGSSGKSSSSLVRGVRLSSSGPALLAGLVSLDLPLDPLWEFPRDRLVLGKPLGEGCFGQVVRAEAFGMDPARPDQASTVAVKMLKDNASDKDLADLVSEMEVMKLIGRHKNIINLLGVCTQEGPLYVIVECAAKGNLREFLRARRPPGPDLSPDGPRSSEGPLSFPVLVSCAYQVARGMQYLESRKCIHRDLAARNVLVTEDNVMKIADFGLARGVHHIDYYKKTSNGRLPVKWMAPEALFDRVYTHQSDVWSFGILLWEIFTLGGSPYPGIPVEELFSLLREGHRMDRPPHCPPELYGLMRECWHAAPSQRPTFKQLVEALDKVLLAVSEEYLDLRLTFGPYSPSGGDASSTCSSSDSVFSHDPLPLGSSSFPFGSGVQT
Fibroblast growth factor receptor (Homo sapiens), sequence (P22607 whole entry, looked up): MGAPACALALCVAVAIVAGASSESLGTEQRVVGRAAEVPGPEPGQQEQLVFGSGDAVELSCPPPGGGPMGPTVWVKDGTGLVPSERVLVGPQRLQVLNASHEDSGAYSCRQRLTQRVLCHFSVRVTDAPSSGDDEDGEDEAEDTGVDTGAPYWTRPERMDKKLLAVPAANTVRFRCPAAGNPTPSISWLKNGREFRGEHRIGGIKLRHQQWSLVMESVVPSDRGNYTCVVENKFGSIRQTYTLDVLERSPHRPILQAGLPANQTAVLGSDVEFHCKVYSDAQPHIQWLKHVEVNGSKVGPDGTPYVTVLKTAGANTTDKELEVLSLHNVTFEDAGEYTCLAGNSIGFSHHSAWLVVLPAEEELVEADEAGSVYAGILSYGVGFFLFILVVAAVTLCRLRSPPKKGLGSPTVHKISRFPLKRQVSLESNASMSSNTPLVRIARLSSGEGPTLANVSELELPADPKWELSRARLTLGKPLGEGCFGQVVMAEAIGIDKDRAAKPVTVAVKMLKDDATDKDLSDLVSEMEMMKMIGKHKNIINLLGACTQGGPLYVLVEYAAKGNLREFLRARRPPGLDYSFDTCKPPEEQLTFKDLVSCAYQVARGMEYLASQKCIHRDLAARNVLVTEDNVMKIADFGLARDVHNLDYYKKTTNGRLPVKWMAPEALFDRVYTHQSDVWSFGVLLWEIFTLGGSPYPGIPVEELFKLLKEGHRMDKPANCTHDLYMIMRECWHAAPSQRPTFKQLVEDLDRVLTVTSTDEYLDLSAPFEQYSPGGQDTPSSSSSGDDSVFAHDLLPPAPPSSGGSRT

Compound	Kd [1]	Concentration [2]	Concentration [3]	IC50 [4]	Concentration [5]	IC50 [6]	kmax/KS [7]	T1/2 [8]	Kd [9]	KS [10]	inhibition [11]	kmax [12]
Nc1ncnc2c1ncn2[C@@H]1O[C@H](COP(=O)(O)OP(=O)(O)O)[C@@H](O)[C@H]1O [ADENOSINE DIPHOSPHATE]	10 µM											
Nc1ncnc2c1ncn2[C@@H]1O[C@H](COP(=O)(O)OP(=O)(O)OP(=O)(O)O)[C@@H](O)[C@H]1O [ADENOSINE TRIPHOSPHATE]	10 µM											
Nc1ncnc2c1ncn2[C@@H]1O[C@H](CO)[C@@H](O)[C@H]1O [ADENOSINE]	35 µM	50 µM	50 µM	195 µM	50 µM	~1600 µM						
Nc1ncnc2c1ncn2[C@@H]1O[C@H](CO)[C@@H](O)[C@H]1S		50 µM	50 µM		50 µM	45 µM	2000 M⁻¹ s⁻¹	5 min	1 µM	1 µM	70%	0.0023 s⁻¹
